Laboratory results reported in ChEMBL document CHEMBL5329185, “Structure-activity relationship studies on vitamin D-based selective SREBP/SCAP inhibitor KK-052” (RSC Med Chem, 2023).
Calls of active or inactive are those of the source. No cut-off for these calls is given here.

Assays:
[1] = biological target: T1, Vitamin D3 receptor (Homo sapiens) (UniProt P11473); test: Activation of VDR (unknown origin) transfected in CHO-K1 cells assessed as luciferase activity at 5 uM measured after 24 hrs by Steady-Glo luciferase assay; assay type: cell-based; details: filed as activator
T1 sequence (whole entry): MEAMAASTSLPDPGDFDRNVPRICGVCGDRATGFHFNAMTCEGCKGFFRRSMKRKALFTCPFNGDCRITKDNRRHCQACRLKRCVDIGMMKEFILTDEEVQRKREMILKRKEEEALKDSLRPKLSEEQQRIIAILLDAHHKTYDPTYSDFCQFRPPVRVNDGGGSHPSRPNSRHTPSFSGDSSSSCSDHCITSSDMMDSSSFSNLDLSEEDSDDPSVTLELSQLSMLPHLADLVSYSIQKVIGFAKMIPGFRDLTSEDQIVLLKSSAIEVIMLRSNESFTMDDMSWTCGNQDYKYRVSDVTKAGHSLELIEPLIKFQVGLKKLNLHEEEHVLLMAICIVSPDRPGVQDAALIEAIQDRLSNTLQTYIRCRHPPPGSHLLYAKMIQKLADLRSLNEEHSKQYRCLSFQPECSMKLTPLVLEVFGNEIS
In short: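 CHO-K1 cells transfected with a VDRE-driven luciferase reporter, then treated with compounds at 5 μM in lipid-free medium. 25(OH)D3 run in parallel as control, DMSO as negative control. Luciferase read-out, mean ± SD.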

CHO-K1 [2] = test: Downregulation of SCAP protein level in wild type CHO-K1 cells at 15 uM measured after 24 hrs by Western blot analysis; assay type: functional, cell-based; details: Cricetulus griseus
In short: (§1)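 Wild-type CHO-K1 cells or CHO-K1 cells overexpressing FLAG-SCAP(1–767) held in lipid-free medium with 15 μM compound for 24 h. Lysis in RIPA with protease inhibitors, 20 000g spin, BCA protein assay, SDS-PAGE and immunoblot. Endogenous SCAP probed with anti-hamster SCAP, the overexpressed form with anti-FLAG M2, actin as loading control. HRP chemiluminescence detection.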

CHO-K1 [3] = test: Downregulation of SCAP protein level in CHO-K1 cells harbouring FLAG-SCAP (1 to 767 residues) at 15 uM measured after 24 hrs by Western blot analysis; assay type: functional, cell-based; details: Cricetulus griseus; in short: as §1
CHO-K1 [4] = test: Inhibition of SREBP/SCAP (unknown origin) transfected with CHO-K1 cells cotransfected with pSRE-Luc/pAC-beta-gal at 5 uM measured after 24 hrs by Steady-Glo luciferase assay; assay type: cell-based; details: Homo sapiens
In short: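 CHO-K1 cells transfected with an SRE-controlled luciferase reporter, exposed to compounds at 5 μM in lipid-free medium. 25(OH)D3 tested alongside as control. Luciferase signal reported as mean ± SD.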

[5] = Inhibition of SREBP/SCAP (unknown origin) transfected with CHO-K1 cells cotransfected with pSRE-Luc/pAC-beta-gal measured after 24 hrs by Steady-Glo luciferase assay; assay type: cell-based; details: CHO-K1, 24 h
In short: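 IC50 taken from a dose-response in CHO-K1 cells transfected with an SRE-driven luciferase reporter. Cells were treated with various compound concentrations in lipid-free medium. Luciferase read-out, mean ± SD.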

Structure (SMILES)	Activity [1]	Activity (CHO-K1 [2])	Activity (CHO-K1 [3])	inhibition (CHO-K1 [4])	IC50 [5] [nM]
C[C@H](CCC(F)(F)C(C)(C)O)[C@H]1CC[C@H]2/C(=C/Cn3nnnc3-c3ccc(Cl)cc3)CCC[C@]12C	Active	–	–	–	–
C[C@H](CCC(F)(F)C(C)(C)O)[C@H]1CC[C@H]2/C(=C/Cn3nnc(-c4ccccc4Cl)n3)CCC[C@]12C	–	Active	Active	Active	2000
Cc1ccc(-c2nnnn2C/C=C2\CCC[C@]3(C)[C@@H]([C@H](C)CCC(F)(F)C(C)(C)O)CC[C@@H]23)cc1	Active	–	–	–	–
C[C@H](CCC(F)(F)C(C)(C)O)[C@H]1CC[C@H]2/C(=C/Cn3nnnc3-c3ccc(C(F)(F)F)cc3)CCC[C@]12C	Active	–	–	–	–
C[C@H](CCC(F)(F)C(C)(C)O)[C@H]1CC[C@H]2/C(=C/Cn3nnc(-c4ccc(C(F)(F)F)cc4)n3)CCC[C@]12C	Active	–	–	–	–
Cc1ccc(-c2nnn(C/C=C3\CCC[C@]4(C)[C@@H]([C@H](C)CCC(F)(F)C(C)(C)O)CC[C@@H]34)n2)cc1	Active	–	–	–	–
C=C1CC[C@H](O)C/C1=C/C=C1\CCC[C@]2(C)[C@@H]([C@H](C)CCCC(C)(C)O)CC[C@@H]12	–	Active	Active	–	–
C[C@H](CCC(F)(F)C(C)(C)O)[C@H]1CC[C@H]2/C(=C/Cn3nnnc3-c3ccccc3)CCC[C@]12C	–	Active	Active	–	3500
C[C@H](CCC(F)(F)C(C)(C)O)[C@H]1CC[C@H]2/C(=C/Cn3nnc(-c4ccc(Cl)cc4)n3)CCC[C@]12C	Active	–	–	–	–
Cc1cccc(-c2nnnn2C/C=C2\CCC[C@]3(C)[C@@H]([C@H](C)CCC(F)(F)C(C)(C)O)CC[C@@H]23)c1	–	Active	Active	Active	1400
